From ChEMBL document CHEMBL3872218, “Synthesis and T-type calcium channel-blocking effects of aryl(1,5-disubstituted-pyrazol-3-yl)methyl sulfonamides for neuropathic pain treatment” (Eur J Med Chem, 2016)

Legend:
N1E-115 = assay: Inhibition of voltage dependent T-type Ca2+ channel in mouse N1E-115 cells assessed as reduction in transient inward Ca2+ current at 50 uM by whole-cell patch clamp method relative to control; assay type: cell-based
Rattus norvegicus = species: Rattus norvegicus; assay: Inhibition of voltage dependent T-type Ca2+ channel in Wistar rat cerebral cortex assessed as reduction in transient inward Ca2+ current at -60 mV holding potential at 500 uM by whole-cell patch clamp method relative to control
[1] = molecular target: Voltage-dependent T-type calcium channel subunit alpha-1H (Homo sapiens, UniProt O95180); assay: Inhibition of Cav3.2 alpha1H (unknown origin) expressed in HEK293 cells assessed as decrease in KCl-induced depolarization mediated intracellular Ca2+ level at 10 uM by fluo3/AM based high throughput screening assay relative to control; assay type: cell-based
Sequence of Voltage-dependent T-type calcium channel subunit alpha-1H (O95180 whole entry): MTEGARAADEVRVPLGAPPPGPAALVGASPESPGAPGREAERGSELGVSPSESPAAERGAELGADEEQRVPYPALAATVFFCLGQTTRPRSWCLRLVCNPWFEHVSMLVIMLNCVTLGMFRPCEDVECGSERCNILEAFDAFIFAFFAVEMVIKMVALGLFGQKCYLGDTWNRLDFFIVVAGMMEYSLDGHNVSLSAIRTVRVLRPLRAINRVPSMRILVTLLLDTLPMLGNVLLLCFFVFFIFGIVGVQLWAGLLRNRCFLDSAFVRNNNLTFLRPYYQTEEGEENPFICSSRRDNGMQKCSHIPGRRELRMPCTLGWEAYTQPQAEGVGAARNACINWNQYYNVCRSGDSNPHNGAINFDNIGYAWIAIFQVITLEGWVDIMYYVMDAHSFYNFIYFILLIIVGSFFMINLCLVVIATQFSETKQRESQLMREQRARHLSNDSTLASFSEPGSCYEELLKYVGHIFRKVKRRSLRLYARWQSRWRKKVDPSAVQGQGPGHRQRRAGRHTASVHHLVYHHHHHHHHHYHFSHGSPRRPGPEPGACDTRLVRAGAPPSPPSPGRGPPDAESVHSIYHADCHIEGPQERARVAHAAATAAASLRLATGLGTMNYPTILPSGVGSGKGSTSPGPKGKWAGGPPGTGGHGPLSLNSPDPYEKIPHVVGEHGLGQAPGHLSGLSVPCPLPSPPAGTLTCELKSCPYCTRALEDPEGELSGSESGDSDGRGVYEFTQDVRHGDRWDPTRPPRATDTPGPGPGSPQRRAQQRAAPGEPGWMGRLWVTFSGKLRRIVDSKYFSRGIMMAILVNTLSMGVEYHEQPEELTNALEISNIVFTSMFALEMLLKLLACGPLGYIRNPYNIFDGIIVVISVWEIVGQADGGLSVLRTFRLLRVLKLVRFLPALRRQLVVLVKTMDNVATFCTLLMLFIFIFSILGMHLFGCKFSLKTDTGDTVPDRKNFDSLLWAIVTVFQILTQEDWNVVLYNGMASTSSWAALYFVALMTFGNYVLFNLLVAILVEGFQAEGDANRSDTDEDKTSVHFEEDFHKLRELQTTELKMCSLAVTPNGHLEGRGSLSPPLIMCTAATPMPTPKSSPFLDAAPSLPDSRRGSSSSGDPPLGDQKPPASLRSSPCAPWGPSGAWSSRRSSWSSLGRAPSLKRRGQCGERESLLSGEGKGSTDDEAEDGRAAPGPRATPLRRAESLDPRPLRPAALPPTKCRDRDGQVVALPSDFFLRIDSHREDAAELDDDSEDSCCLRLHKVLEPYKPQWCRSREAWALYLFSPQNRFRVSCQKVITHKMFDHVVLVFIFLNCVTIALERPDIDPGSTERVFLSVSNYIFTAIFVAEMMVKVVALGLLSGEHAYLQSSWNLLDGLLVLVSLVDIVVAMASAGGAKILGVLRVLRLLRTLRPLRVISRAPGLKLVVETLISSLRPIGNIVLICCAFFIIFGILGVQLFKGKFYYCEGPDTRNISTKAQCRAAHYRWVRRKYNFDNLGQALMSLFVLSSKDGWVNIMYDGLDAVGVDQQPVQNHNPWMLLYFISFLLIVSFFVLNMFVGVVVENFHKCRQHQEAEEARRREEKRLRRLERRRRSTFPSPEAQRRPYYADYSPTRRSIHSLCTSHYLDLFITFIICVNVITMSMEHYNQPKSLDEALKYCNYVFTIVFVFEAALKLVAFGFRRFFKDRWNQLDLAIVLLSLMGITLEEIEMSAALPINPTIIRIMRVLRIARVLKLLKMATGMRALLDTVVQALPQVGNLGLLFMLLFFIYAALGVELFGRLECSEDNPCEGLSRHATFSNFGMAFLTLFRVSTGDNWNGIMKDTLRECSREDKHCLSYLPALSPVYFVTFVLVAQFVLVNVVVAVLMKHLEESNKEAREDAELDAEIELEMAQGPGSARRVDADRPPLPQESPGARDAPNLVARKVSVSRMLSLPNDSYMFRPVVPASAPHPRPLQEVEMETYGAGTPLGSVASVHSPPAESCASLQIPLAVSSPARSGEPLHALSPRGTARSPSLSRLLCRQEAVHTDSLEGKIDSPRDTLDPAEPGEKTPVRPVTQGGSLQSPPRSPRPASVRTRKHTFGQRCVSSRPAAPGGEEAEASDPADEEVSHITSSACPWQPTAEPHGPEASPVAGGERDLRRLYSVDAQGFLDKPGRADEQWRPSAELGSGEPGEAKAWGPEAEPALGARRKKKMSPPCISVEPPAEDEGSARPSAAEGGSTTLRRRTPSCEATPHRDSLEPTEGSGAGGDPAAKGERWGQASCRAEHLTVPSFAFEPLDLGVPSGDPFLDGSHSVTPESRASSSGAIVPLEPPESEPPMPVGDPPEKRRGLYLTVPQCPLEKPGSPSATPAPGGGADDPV
Outline: (§1)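 HEK293 cells stably expressing Cav3.1 or Cav3.2 plated at 4 × 10⁴ cells/well and used the next day. Loaded 60 min at room temperature with […] fluo3/AM plus 0.001% Pluronic F-127 in HEPES-buffered saline (1.8 mM CaCl₂, pH 7.4). Ca²⁺ fluorescence read on FDSS6000 as % inhibition, compound at […].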

[2] = molecular target: Voltage-dependent T-type calcium channel subunit alpha-1G (Homo sapiens, UniProt O43497); assay: Inhibition of Cav3.1 alpha1G (unknown origin) expressed in HEK293 cells assessed as decrease in KCl-induced depolarization mediated intracellular Ca2+ level at 10 uM by fluo3/AM based high throughput screening assay relative to control; assay type: cell-based; outline: as §1
Sequence of Voltage-dependent T-type calcium channel subunit alpha-1G (O43497 whole entry): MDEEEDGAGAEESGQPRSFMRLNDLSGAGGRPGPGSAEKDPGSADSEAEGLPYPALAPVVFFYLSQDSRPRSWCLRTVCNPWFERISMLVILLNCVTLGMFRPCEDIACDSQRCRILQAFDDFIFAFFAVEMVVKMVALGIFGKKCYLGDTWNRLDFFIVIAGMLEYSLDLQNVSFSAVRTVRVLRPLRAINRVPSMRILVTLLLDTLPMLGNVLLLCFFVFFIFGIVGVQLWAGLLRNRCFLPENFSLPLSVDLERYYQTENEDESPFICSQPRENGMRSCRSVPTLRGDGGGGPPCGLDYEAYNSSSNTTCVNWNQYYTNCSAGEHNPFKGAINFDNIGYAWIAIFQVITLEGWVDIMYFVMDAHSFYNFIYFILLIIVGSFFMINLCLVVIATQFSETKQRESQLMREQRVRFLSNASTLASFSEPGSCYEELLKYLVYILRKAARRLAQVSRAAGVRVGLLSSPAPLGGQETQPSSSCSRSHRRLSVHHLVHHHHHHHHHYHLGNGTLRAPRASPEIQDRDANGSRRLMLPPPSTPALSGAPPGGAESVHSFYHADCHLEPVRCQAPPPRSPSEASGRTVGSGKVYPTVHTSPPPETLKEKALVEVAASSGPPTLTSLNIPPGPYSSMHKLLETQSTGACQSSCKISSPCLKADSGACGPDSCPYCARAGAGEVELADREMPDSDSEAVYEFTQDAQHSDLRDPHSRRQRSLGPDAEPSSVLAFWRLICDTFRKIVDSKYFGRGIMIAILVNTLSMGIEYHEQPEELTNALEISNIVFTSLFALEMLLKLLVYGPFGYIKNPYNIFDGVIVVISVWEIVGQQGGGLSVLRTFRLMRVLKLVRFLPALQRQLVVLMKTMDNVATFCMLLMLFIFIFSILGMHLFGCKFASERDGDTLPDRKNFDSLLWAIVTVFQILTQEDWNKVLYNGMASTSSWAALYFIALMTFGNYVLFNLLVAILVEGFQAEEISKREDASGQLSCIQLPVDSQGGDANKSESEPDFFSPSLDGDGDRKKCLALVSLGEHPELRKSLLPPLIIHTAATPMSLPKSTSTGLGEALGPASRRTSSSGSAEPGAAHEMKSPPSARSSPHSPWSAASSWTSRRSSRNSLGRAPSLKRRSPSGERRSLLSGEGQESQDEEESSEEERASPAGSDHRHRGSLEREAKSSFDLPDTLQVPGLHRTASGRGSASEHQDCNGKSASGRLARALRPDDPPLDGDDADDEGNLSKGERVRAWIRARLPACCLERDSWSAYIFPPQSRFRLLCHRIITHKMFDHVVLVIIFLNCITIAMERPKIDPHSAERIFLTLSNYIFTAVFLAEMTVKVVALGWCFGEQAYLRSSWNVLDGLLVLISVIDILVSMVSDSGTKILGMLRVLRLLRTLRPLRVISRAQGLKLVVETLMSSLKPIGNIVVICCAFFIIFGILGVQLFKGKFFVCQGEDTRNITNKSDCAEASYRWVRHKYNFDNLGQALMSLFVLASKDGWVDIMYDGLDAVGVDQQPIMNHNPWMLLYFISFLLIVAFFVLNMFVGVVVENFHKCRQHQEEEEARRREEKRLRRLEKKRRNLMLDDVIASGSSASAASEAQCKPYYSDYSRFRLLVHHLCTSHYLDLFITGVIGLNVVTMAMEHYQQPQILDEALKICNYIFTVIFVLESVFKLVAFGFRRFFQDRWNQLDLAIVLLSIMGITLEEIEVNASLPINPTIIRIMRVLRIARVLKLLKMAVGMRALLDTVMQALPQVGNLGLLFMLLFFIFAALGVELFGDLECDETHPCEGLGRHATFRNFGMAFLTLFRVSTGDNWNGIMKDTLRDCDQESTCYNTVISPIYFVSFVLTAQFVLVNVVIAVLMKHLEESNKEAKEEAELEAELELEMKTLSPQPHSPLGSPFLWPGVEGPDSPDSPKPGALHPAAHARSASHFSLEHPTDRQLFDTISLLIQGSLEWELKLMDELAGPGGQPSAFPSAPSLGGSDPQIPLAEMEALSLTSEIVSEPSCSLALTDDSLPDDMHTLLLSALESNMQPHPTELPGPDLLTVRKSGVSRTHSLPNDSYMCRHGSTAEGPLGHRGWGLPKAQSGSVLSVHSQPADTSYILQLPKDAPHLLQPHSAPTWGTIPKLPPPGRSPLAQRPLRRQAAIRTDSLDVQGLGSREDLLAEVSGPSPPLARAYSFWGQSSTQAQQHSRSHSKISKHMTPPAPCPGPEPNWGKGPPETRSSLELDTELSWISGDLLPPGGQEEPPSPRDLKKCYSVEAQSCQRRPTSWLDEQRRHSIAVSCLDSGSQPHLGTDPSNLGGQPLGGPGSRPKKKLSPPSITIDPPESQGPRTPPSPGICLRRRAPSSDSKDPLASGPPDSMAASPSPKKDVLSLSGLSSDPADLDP

NS(=O)(=O)Cc1noc2ccccc12 showed an inhibition (N1E-115) of 40% and an inhibition (Rattus norvegicus) of 60%.

CC(C)Cc1cc(CNS(=O)(=O)c2ccc3ccccc3c2)nn1-c1ccccc1 showed an inhibition [1] of 24.9% and an inhibition [2] of 19.8%.

With CC(C)Cc1cc(CNS(=O)(=O)c2cccc3cccnc23)nn1-c1ccccc1 the inhibition [1] was 61.4% and the inhibition [2] was 29.8%.

CC(C)Cc1cc(CNS(=O)(=O)Cc2cccc3ccccc23)nn1-c1ccccc1 gave an inhibition [1] of 6.66% and an inhibition [2] of 7.09%.

With Cc1cc(I)ccc1S(=O)(=O)NCc1cc(CC(C)C)n(-c2ccccc2)n1 the inhibition [1] was 26.6% and the inhibition [2] was 22.6%.

Compound CC(C)Cc1cc(CNS(=O)(=O)c2cccc(I)c2)nn1-c1ccccc1 has an inhibition [1] of 44.9% and an inhibition [2] of 46.4%.

CC(C)Cc1cc(CNS(=O)(=O)c2c(Cl)cccc2Cl)nn1-c1ccccc1 was tested, and the inhibition [1] was 56% and the inhibition [2] was 36.9%.

Work on CC(C)Cc1cc(CNS(=O)(=O)c2ccc(C(C)(C)C)cc2)nn1-c1ccccc1 yielded an inhibition [1] of 33.4% and an inhibition [2] of 46.9%.

Compound CC(C)Cc1cc(CNS(=O)(=O)c2cccc3ccccc23)nn1-c1ccccc1 has an inhibition [1] of 25.2% and an inhibition [2] of 24.3%.
